# Assay results reported in ChEMBL document CHEMBL4118110, “The identification of inhibitory compounds of Rickettsia prowazekii methionine aminopeptidase for antibacterial applications” (Bioorg Med Chem Lett, 2018).
# Test: Inhibition of Rickettsia prowazekii N-terminal His6-tagged methionine aminopeptidase 1 expressed in Escherichia coli DLB3 Rosetta cells at 10 uM using Met-AMC as substrate preincubated for 1 hr followed by 30 mins incubation after substrate addition measured after 90 mins in presence of MnCl2 by fluorescence assay relative to control
# In short: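 Recombinant R. prowazekii MetAP with Mn(II) as the metal cofactor. Met-AMC substrate; release of free AMC is followed by fluorescence (excitation 360 nm, emission 460 nm). Activity is the slope of fluorescence versus time, compared with an uninhibited control.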
row,Compound,inhibition
1,c1ccc(-c2nn[nH]n2)nc1,44 to 56%
2,Cc1cccc(-c2nnc(C(C)N)o2)c1 (stereo not given),1 to 43%
3,Cc1ccccc1NC(=O)CSc1nnc[nH]1,26 to 64%
4,CC(C)CNC(=O)c1ccc2[nH]c(=O)c(=O)[nH]c2c1,35 to 44%
5,Nc1nnc(SCCCc2ccccc2)[nH]1,18 to 37%
6,Cc1c(C(=O)O)sc2ncn(C3CCCCC3)c(=O)c12,17 to 26%
7,Cc1c(Cl)cccc1NC(=O)CSc1nnc[nH]1,22 to 62%
8,COC(=O)c1ccc(CSc2nnc(N)[nH]2)cc1,36 to 46%
9,CC(C)(C)C1CCc2n[nH]c(C(=O)O)c2C1 (stereo not given),1 to 41%
10,CC(C)CC(N)c1nnc2ccccn12 (stereo not given),22 to 61%
11,C1=C(c2ccccc2)Nc2ncnn2C1c1ccco1 (stereo not given),23 to 32%
12,Cc1ccc(C(=O)CSc2nnc(-c3ccco3)[nH]2)cc1,24 to 26%
13,O=C(O)c1ccc(-c2ccccc2Cl)s1,1 to 48%
14,Cc1nc2sc(C(=O)O)c(C)c2c(=O)[nH]1,11 to 18%
15,COC(=O)CSc1nnc(-c2ccco2)[nH]1,13 to 27%
16,CN(C)C(=O)CSc1nnc(-c2ccncc2)[nH]1,21 to 44%
17,COc1ccccc1OCc1ccc(C(=O)O)o1,6 to 17%
18,O=C(CSc1nnc[nH]1)Nc1ccccc1,2 to 60%
19,O=c1c2ccc(-c3ccccn3)nc2[nH]n1-c1ccccc1,1 to 55%
20,Cc1c(C(=O)O)sc2nc(CN(C)C)[nH]c(=O)c12,20 to 25%
21,O=C(O)c1ccc(CSc2nnc[nH]2)o1,16 to 21%
22,CCc1nnc(SCC(=O)c2ccc(F)cc2)[nH]1,2 to 13%
23,COc1ccc(C=O)cc1OCc1ccc(C(=O)O)o1,36 to 65%
24,CCCCOC(=O)CSc1nnc(N)[nH]1,39 to 62%

row,Compound,inhibition
1,Nc1nnc(SCC(=O)OCc2ccccc2)[nH]1,20 to 34%
2,Cc1nnc(SCC(=O)c2ccc(C(C)C)cc2)[nH]1,1 to 41%
3,Nc1n[nH]c(SCCN2C(=O)c3ccccc3C2=O)n1,45 to 50%
4,Cc1c(C(=O)O)sc2ncn(C3CCCC3)c(=O)c12,20 to 26%
5,Nc1nnc(SCC(=O)Nc2ccc(Cl)cc2)[nH]1,19 to 38%
6,COc1cccc(-c2cc(C(=O)O)no2)c1,31 to 35%
7,O=C(Nc1ccccc1)C(=O)Nc1ccccc1,2 to 39%
8,CCc1n[nH]c(SCC(=O)c2cccc([N+](=O)[O-])c2)n1,16 to 44%
9,O=C(O)c1ccc(C2=NCc3ccccc3N2)o1,7 to 63%
10,NNC(=O)C(=O)Nc1ccccc1C(=O)O,11 to 63%
11,COc1ccc(-c2nnc3c(N)cccn23)cc1,13 to 23%
12,O=C(O)c1ccc(COc2ccccc2F)o1,5 to 46%
13,N#Cc1ccccc1CSc1nnc(N)[nH]1,27 to 28%
14,COC(=O)c1ccc(CSc2nc[nH]n2)o1,30 to 59%
15,Nc1n[nH]c(SCCOc2ccccc2)n1,28 to 29%
16,c1ccc(CSc2n[nH]c(-c3ccco3)n2)cc1,13 to 16%
17,O=C(O)c1nn(-c2ccccc2)c2c1CCC2,45 to 51%
18,O=C(NCc1ccco1)c1ccc2nc(O)c(O)nc2c1,35 to 39%
19,CCCCCn1cnc2sc(C(=O)O)c(C)c2c1=O,34 to 57%
20,COc1ccccc1NC(=O)CSc1nc[nH]n1,19 to 52%
21,Cc1ccc(N2C(=O)CC(Sc3nc[nH]n3)C2=O)cc1 (stereo not given),40 to 56%
22,Cc1c(C(=O)O)sc2ncn(C)c(=O)c12,9 to 47%
23,CCOC(=O)c1cccc(CSc2nnc(N)[nH]2)c1,47 to 59%
24,CCn1cnc2sc(C(=O)O)c(C)c2c1=O,7 to 47%

row,Compound,inhibition
1,c1ccc(-c2nc3ccccc3[nH]2)nc1,1 to 35%
2,Cc1c(C(=O)O)sc2nc[nH]c(=O)c12,44 to 51%
3,COCCCn1cnc2sc(C(=O)O)c(C)c2c1=O,7 to 22%
4,COc1ccc(Cl)cc1-c1nnc(S)[nH]1,20 to 65%
5,Sc1nnc(-c2ccc(Br)cc2)[nH]1,33 to 61%
6,Cc1c(C(=O)O)sc2nc(C)n(C)c(=O)c12,22 to 34%
7,O=C(CSc1nnc(-c2ccco2)[nH]1)N1CCCCC1,1 to 48%
8,O=C(O)c1cc(C2CC2)on1,28 to 30%
9,Oc1ccc(Br)cc1-c1nnco1,1 to 14%
10,O=C(O)c1nc(C2CC2)n2ccccc12,40 to 68%
11,CCCN1CC(=O)C(c2nc3ccccc3[nH]2)=C1N,1 to 31%
12,Cc1nc(C(=O)O)c(-c2ccccc2F)s1,26 to 31%
13,COc1ccc(N2C(=O)CCC2=O)cc1S(=O)(=O)Nc1cccc2cccnc12,14 to 36%
14,COc1ccccc1C1CC(c2cc(F)ccc2O)=NN1 (stereo not given),1 to 57%
15,CC(C)N(C(=O)CSc1nnc(N)[nH]1)c1ccccc1,24 to 64%
16,Oc1ccc2nc(-c3ccccn3)oc2c1,1 to 43%
17,O=C(O)c1ccc(CSc2ccccc2)o1,5 to 34%
18,O=C1C(Cl)=C(N2CCCCC2)C(=O)c2ccccc21,12 to 46%
19,Cc1ccc(CSc2nnc(N)[nH]2)cc1,36%
20,CC(C)c1ccc(C(=O)CSc2nc[nH]n2)cc1,1 to 32%
21,O=C(O)c1ccc(S(=O)(=O)c2ccc(Cl)cc2)o1,41 to 68%
22,NCc1nnc(-c2ccccc2)o1,12 to 13%
23,CC(C)OC(=O)CSc1nnc(N)[nH]1,23 to 38%
24,c1ccn2c(C3CCCN3)nnc2c1 (stereo not given),2 to 51%

row,Compound,inhibition
1,Cc1nnc(SCC(=O)c2ccc(C)c(C)c2)[nH]1,10 to 24%
2,O=C(NCCCCl)C(=O)NCCCCl,8 to 43%
3,CCc1ccc(C(=O)CSc2nnc(CC)[nH]2)cc1,9 to 47%
4,Nc1cc(-c2ccccn2)n[nH]1,1 to 45%
5,Oc1ccccc1-c1nncn1-c1ccccc1,14 to 46%
6,Nc1nnc(SCC(=O)OCCCc2ccccc2)[nH]1,44 to 62%
7,Cc1ccc(NC(=O)CSc2nnc[nH]2)c(C)c1,25 to 66%
8,Cc1cc(OC(C)C(=O)NN)cc(C)c1Cl (stereo not given),31 to 69%
9,Cc1c(C(=O)O)sc2ncn(CC(=O)O)c(=O)c12,2 to 44%
10,Nc1ccccc1-c1nnc2n1CCCCC2,5 to 46%
11,O=C(O)c1nn(-c2ccccc2)c(=O)c2ccccc12,21 to 44%
12,Nc1cccc(-c2cnc(-c3ccccn3)s2)c1,30 to 36%
13,CCc1n[nH]c(SCc2ccc([N+](=O)[O-])cc2)n1,1 to 27%
14,CCc1nnc(SCC(=O)c2ccc(C(C)C)cc2)[nH]1,9 to 44%
15,C#CCSc1nc2sc(C(=O)O)c(C)c2c(=O)[nH]1,9 to 58%
16,O=C1CCC(c2ccccc2O)=NN1,51 to 54%
17,O=C(O)C1Cc2c([nH]c3ccccc23)CN1 (stereo not given),17 to 19%
18,Cc1ccc2nc(-c3ccccn3)cc(C(=O)O)c2c1,28%
19,Cc1ccc(-n2nnc(C(=O)O)c2C)cc1C,41%
20,Cc1cccn2c(=O)c3cc(C(=O)O)sc3nc12,31 to 36%
21,NC(=O)c1nc(-c2ccccc2)oc1Cl,4 to 59%
22,O=C(O)c1ccc(Sc2ccc(Br)cc2)o1,1 to 48%
23,Cc1ccc(C(=O)NN)cc1,1 to 34%
24,COc1ccc(C(=O)CSc2nnc(C)[nH]2)cc1C,16 to 56%

row,Compound,inhibition
1,Cc1ccc(-c2noc(-c3ccccc3N)n2)cc1,2 to 52%
2,NNC(=O)COc1cccc(Br)c1,1 to 45%
3,CCc1nnc(SCC(=O)c2ccc([N+](=O)[O-])cc2)[nH]1,75 to 81%
4,CCc1n[nH]c(SCC(=O)NCCc2ccccc2)n1,1 to 15%
5,O=C(NCc1ccccn1)c1ccc2[nH]c(=O)c(=O)[nH]c2c1,36 to 40%
6,CCN1CCN(Cc2ccc(O)c3ncccc23)CC1,20 to 39%
7,Cc1ccc(-c2cc(C(=O)O)nn2C)cc1,42 to 45%
8,Cc1cc(C)n2c(C(N)CC(C)C)nnc2n1 (stereo not given),6 to 23%
9,Cc1ccc(OCCCCSc2nnc(N)[nH]2)cc1,45 to 65%
10,Cc1cccc(OCc2ccc(C(=O)O)o2)c1,1 to 33%
11,Nc1n[nH]c(SCc2c(Cl)cccc2Cl)n1,5 to 17%
12,Cc1cc(C(=O)O)nn1-c1cccc(Cl)c1,1 to 22%
13,COc1ccc(OCCSc2n[nH]c(N)n2)cc1,27 to 32%
14,O=C(CSc1nnc[nH]1)c1cccc2ccccc12,1 to 39%
15,Cc1cc(O)c2c(c1Cl)C(=O)C=CC2=O,31 to 66%
16,Cc1nc(-c2ccccn2)sc1C(=O)N1CCCCC1,15 to 20%
17,Cc1n[nH]c(SCc2ccc([N+](=O)[O-])cc2)n1,1 to 38%
18,Sc1n[nH]c(-c2csc3c2CCCC3)n1,45 to 49%
19,O=C(O)c1n[nH]c2ccccc12,35 to 36%
20,NC(=O)CSc1nnc(-c2ccccc2)[nH]1,22 to 45%
21,CCOC(=O)CSc1nnc(CC)[nH]1,6 to 22%
22,CCOC(=O)CSc1nnc(N)[nH]1,18 to 34%
23,Cc1ccc(-c2nnc(C(C)N)o2)cc1 (stereo not given),21 to 49%
24,Nc1n[nH]c(SCc2cccc(Br)c2)n1,55 to 64%

row,Compound,inhibition
1,Cc1c(C(=O)O)sc2nc3n(c(=O)c12)CCC3,34 to 50%
2,O=C(CSc1nnc(-c2ccco2)[nH]1)N1CCOCC1,24 to 40%
3,CN(C)Cc1c(C(=O)O)nc2ccccn12,11 to 20%
4,Cc1n[nH]c(O)c1C1=NCCCCC1,4 to 65%
5,O=C(O)C1=NN(c2ccccc2)C(=O)CC1,14 to 39%
6,COc1cc(C=O)ccc1OCc1ccc(C(=O)O)o1,36 to 53%
7,CCc1ccc(OCCCSc2nnc(N)[nH]2)cc1,25 to 31%
8,Nc1cccc2c(-c3cccnc3)n[nH]c12,16 to 21%
9,O=C(O)c1cc([N+](=O)[O-])c(Cl)s1,7 to 63%
10,O=Cc1ccc(OCc2ccc(C(=O)O)o2)cc1,40 to 59%
11,Nc1nnc(SCc2ccc(F)cc2)[nH]1,1 to 18%
12,Cc1cc(C)c(C(=O)O)c(O)n1,44 to 52%
13,CCn1nc(C(=O)O)c2ccccc2c1=O,19 to 26%
14,O=C(O)c1ccc(S(=O)(=O)Cl)s1,2 to 36%
15,Cc1ccc(C2NC(C(=O)O)CS2)cc1 (stereo not given),1 to 74%
16,NC(=O)CSc1n[nH]c(-c2ccco2)n1,1 to 50%
17,Cc1cc(C)nc(SCc2ccc(C(=O)O)o2)n1,9 to 11%
18,Cc1cc(C(=O)O)n[nH]1,34 to 42%
19,CC(Sc1nnc(N)[nH]1)C(=O)OCc1ccccc1 (stereo not given),37 to 54%
20,Cc1ccc(OCc2ccc(C(=O)O)o2)cc1,1 to 22%
